The target of assay [1] is Estrogen receptor beta (Homo sapiens) (UniProt Q92731). In words: Agonist activity at ERbeta expressed in HEK293 cells at 10 uM after 24 hrs by luciferase reporter gene assay relative to 3,17-beta-estradiol. It is filed as functional, cell-based. The method in brief:
(§1)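 HEK293 cells (no endogenous ER) in phenol-free DMEM with 5% delipidated FBS were transfected for 4 h with 5 ng ERα or ERβ expression vector, 75 ng pERE2TATA-LUC reporter and 20 ng pCMVβ. Cells then received 10 μM compound, 10 nM E2 or vehicle (0.1% v/v) for 24 h. Luciferase was normalized to β-galactosidase and expressed as 100% × (test − vehicle)/(E2 − vehicle). Values are means of at least three independent transfections.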
(In general: Reporter assays use an easily measured gene product as a stand-in for the process of interest.)

The target in assay [2] is T1, Estrogen receptor (Homo sapiens) (UniProt P03372).
T1 sequence (whole entry): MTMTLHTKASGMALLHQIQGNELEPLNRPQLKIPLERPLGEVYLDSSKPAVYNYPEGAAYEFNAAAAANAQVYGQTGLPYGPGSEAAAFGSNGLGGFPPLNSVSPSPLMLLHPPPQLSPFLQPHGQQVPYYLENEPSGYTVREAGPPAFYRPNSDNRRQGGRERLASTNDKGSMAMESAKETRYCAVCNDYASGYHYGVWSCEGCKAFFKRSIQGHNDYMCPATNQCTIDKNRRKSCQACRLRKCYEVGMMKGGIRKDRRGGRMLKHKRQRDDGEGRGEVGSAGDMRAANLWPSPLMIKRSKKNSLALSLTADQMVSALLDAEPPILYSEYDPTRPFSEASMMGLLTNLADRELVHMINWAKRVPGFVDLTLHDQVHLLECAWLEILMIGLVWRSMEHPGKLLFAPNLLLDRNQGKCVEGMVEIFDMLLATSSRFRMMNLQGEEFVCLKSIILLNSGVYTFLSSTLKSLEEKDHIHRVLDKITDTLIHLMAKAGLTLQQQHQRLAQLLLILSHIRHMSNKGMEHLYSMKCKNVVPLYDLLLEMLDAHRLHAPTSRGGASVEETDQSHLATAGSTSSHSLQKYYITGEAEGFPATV
Description: Agonist activity at ERalpha expressed in HEK293 cells at 10 uM after 24 hrs by luciferase reporter gene assay relative to 3,17-beta-estradiol. The assay is classed as functional, cell-based. The method in brief: as §1

Estrogen receptor beta (Homo sapiens), sequence (Q92731 whole entry): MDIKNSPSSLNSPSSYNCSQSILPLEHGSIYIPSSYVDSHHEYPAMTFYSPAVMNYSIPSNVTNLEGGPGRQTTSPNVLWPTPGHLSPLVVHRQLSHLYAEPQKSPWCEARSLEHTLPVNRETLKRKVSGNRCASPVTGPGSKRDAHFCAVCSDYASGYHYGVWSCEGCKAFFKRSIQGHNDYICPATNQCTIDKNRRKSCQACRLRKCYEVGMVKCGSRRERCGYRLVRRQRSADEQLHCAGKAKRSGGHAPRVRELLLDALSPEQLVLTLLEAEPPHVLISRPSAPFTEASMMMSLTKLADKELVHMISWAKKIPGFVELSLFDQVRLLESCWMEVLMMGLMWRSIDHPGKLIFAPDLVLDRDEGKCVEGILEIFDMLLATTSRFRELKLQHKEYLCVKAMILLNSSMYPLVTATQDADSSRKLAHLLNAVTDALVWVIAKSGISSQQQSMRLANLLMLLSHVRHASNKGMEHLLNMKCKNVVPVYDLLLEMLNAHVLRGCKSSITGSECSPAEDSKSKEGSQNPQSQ

For the compound `O=C(CCCc1ccc(O)cc1)CC(O)Cc1ccc(O)cc1` (stereo in doubt; 32b), the Activity in assay [1] was -1.6%; in assay [2], 2.8%.

As to `Oc1ccc(CCCC2=NOC(Cc3ccccc3)C2)cc1` (stereo in doubt; 24a), the Activity in assay [1] was determined as 78.2%; in assay [2] it was 154%.

For the compound `CC1(c2ccccc2)CC(CCc2cccc(O)c2)=NO1` (single isomer, unassigned; 38a), the Activity in assay [1] stood at 0.5%; in assay [2], 21.6%.

On to `O=C(CCc1ccccc1)CC(O)c1ccccc1` (single isomer, unassigned), for which the results for the Activity in assay [1] and in assay [2] were 2.8% and 25.3%, respectively.

Regarding `Oc1ccc(CCCC2=NOC(Cc3ccccc3)C2)cc1O` (single isomer, unassigned; 27b), the Activity in assay [1] was -1.3%; in assay [2], 2.1%.

For `c1ccc(CCCC2=NOC(Cc3ccccc3)C2)cc1` (centres undefined), the Activity stood at 5.1% in assay [1] and 28.1% in assay [2].

For `Oc1ccc(CCC2=NOC(CCc3ccccc3)C2)cc1` (stereo in doubt; 18b), the Activity was found to be 0.8% in assay [1] and 15.8% in assay [2].

As to `CC1(c2ccccc2)CC(CCc2ccccc2O)=NO1` (single isomer, unassigned; 37b), the Activity in assay [1] stood at 30%; in assay [2], 21.7%.

For the compound `O=C(CCc1ccccc1)CC(O)Cc1ccc(O)cc1` (racemic), the Activity in assay [1] is 6.1%; in assay [2], 51.4%.

On to `Oc1cccc(CCC2=NOC(CCc3ccccc3)C2)c1` (stereo in doubt; 17a), for which the Activity in assay [1] amounted to 2.6%; in assay [2] it was 8.3%.

As for `CC(O)(CC(=O)CCc1ccccc1)c1ccccc1` (racemic), the Activity came to 38.4% in assay [1] and 52.1% in assay [2].

Consider `c1ccc(CCCC2=NOC(c3ccccc3)C2)cc1` (stereo in doubt; 43a), for which the Activity in assay [1] was -3.1%.

For `O=C(CCc1ccccc1O)CC(O)Cc1ccc(F)cc1` (racemic), the Activity in assay [1] came to 11.1%; in assay [2], 21.6%.

In the case of `Oc1ccc(CCCC2=NOC(c3cccc(O)c3)C2)cc1` (stereo in doubt; 47b), the values for the Activity in assay [1] and in assay [2] were 7.2% and 27.6%, respectively.

For the compound `Oc1ccc(CC2CC(CCCc3ccc(O)c(O)c3)=NO2)cc1` (single isomer, unassigned; 28a), the Activity in assay [1] was -1.1%; in assay [2], 1.7%.

With `Oc1ccc(CCCC2=NOC(c3cccc(O)c3)C2)cc1` (single isomer, unassigned), the results for the Activity in assay [1] and in assay [2] were -0.9% and 32.9%, respectively.

With `CC1(c2ccccc2)CC(CCc2cccc(O)c2)=NO1` (single isomer, unassigned; 38b), the Activity was -2.9% in assay [1] and 7.1% in assay [2].

For `CC1(c2ccccc2)CC(CCc2ccc(O)cc2)=NO1` (single isomer, unassigned; 39b), the Activity in assay [1] came out at 37.4%; in assay [2] it was 18.7%.

For the compound `O=C(CCc1ccccc1O)CC(O)CCc1ccccc1` (racemic), the Activity amounted to 1.1% in assay [1] and 4% in assay [2].

`Oc1ccc(CC2CC(CCc3ccccc3)=NO2)cc1` (centres undefined): the Activity in assay [1] is 42.4%; in assay [2], 105%.

In the case of `O=C(CCCc1ccccc1)CC(O)Cc1ccc(O)cc1` (racemic), the Activity is 2.4% in assay [1] and 16% in assay [2].

For the compound `Oc1ccc(CCCC2=NOC(Cc3ccccc3)C2)cc1` (single isomer, unassigned), the values for the Activity in assay [1] and in assay [2] were 19.8% and 75.1%, respectively.

With `CC1(c2ccccc2)CC(CCc2ccccc2)=NO1` (single isomer, unassigned; 36a), the Activity in assay [1] is -20%; in assay [2], 8.1%.

On to `Oc1ccc(CC2CC(CCCc3ccccc3)=NO2)cc1` (single isomer, unassigned; 25a), for which the Activity was 4.7% in assay [1] and 67.1% in assay [2].

For the compound `O=C(CCCc1ccc(O)cc1)CC(O)c1cccc(O)c1` (single isomer, unassigned), the values for the Activity in assay [1] and in assay [2] were 43.5% and 49.3%, respectively.

The values above are taken from ChEMBL document CHEMBL1157808, “Synthesis and biological evaluation of phenolic 4,5-dihydroisoxazoles and 3-hydroxy ketones as estrogen receptor alpha and beta agonists” (Bioorg Med Chem, 2010).
